Residues, ends and D or L forms follow the SMILES beside them. *: point of attachment. X1 = CCN(CC)C(=S)SCc1ccc(N*)cc1
Columns and labels:
[1] = biological target: T1, Prostate-specific antigen (PSA) (Homo sapiens, UniProt P07288); experiment: Stability assessed as PSA-mediated (unknown origin) compound cleavage by measuring parent compound remaining after 48 hrs by HPLC analysis; assay type: ADME; details: prostate-specific antigen (PSA) enzyme, read-out: Stability
T1 sequence (P07288 whole entry): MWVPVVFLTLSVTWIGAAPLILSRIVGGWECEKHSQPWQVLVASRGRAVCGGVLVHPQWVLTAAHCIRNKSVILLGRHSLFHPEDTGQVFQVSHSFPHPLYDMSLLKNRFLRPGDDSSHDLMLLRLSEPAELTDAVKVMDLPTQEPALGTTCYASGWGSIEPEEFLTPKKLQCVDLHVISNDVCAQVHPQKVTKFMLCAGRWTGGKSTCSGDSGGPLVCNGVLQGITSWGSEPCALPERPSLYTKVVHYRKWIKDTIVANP
In short: (§1)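 Prodrug incubated with 20 μg/mL PSA enzyme; samples taken at 5 min, 1 h, 2 h, 4 h, 8 h, 24 h and 48 h. Monitored by HPLC at 254 nm as percent prodrug remaining. Cleavage product identity confirmed by mass spectrometry.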

[2] = biological target: T2, Prostate-specific antigen (Homo sapiens, UniProt P07288); experiment: Prodrug activation assessed as PSA-mediated (unknown origin) Leu-PAB-DT metabolite formation measured up to 48 hrs by HPLC analysis; assay type: ADME; in short: as §1
T2 sequence (P07288 whole entry): T1 sequence (P07288 whole entry)

[3] = biological target: T2, Prostate-specific antigen; experiment: Prodrug activation in human LNCAP cell lysates assessed as PSA-mediated peptide cleavage measured up to 4 hrs by HPLC analysis; assay type: subcellular, Lysate
In short: (§2)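 Prodrug incubated with LNCaP or PC3 cell lysate. Cleavage followed over time by HPLC, with caffeine as reference, for up to 48 h.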

[4] = biological target: T2, Prostate-specific antigen; experiment: Prodrug activation assessed as PSA-mediated (unknown origin) diethyldithiocarbamate formation in presence of leucine aminopeptidase by LC-MS analysis; assay type: ADME
[5] = Prodrug activation in human PC3 cell lysate assessed as peptide cleavage measured up to 48 hrs by HPLC analysis; assay type: subcellular; details: pc-3, 48 h; in short: as §2
[6] = biological target: T2, Prostate-specific antigen; experiment: Prodrug activation assessed as PSA-mediated (unknown origin) Cu(diethyldithiocarbamate)2 complex formation in presence of leucine aminopeptidase and CuSO4 after 14.5 mins by LC-MS analysis; assay type: ADME
Prostatic carcinoma cell = experiment: Antiproliferative activity against human prostate cancer cells assessed as reduction in cell viability after 24 hrs by resazurin dye based assay; assay type: functional
In short: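 LNCaP (PSA-expressing) and PC3 (PSA-non-expressing) cells were co-treated with prodrug plus 1 μM CuSO4. Proliferation was read by resazurin assay at 24 h, and IC50 was derived.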

[7] = Cytotoxicity against human prostate epithelial cells assessed as reduction in cell viability after 24 hrs by resazurin dye based assay
[8] = biological target: T2, Prostate-specific antigen; experiment: Prodrug activation assessed as PSA-mediated (unknown origin) [4-[[(2S)-2-[[(2R)-2-amino-3-hydroxy-propanoyl]amino]-4-methyl-pentanoyl]amino]phenyl]methyl N,N-diethylcarbamodithioate metabolite formation in presence of CuSO4 by LC-MS analysis; assay type: ADME
In short: (§3)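 Prodrug was incubated with 20 μg/mL PSA enzyme and sampled from 5 min to 48 h. Samples were analysed by HPLC at 254 nm, and products were assigned by mass spectrometry (m/z).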

[9] = biological target: T2, Prostate-specific antigen; experiment: Prodrug activation assessed as PSA-mediated (unknown origin) Cu(diethyldithiocarbamate)2 complex formation in presence of CuSO4 by LC-MS analysis; assay type: ADME; in short: as §3
[10] = Prodrug activation in human PC3 cell lysate assessed as peptide cleavage measured up to 4 hrs by HPLC analysis; assay type: subcellular; details: pc-3, 4 h; in short: as §2
[11] = biological target: T2, Prostate-specific antigen; experiment: Prodrug activation assessed as PSA-mediated (unknown origin) compound cleavage measured up to 8 hrs by HPLC analysis; in short: as §1
[12] = biological target: T2, Prostate-specific antigen; experiment: Prodrug activation assessed as PSA-mediated (unknown origin) 4-((R)-2-((R)-2-amino-3-hydroxypropanamido)-4-methylpentanamido)benzyl diethyl-carbamodithioate metabolite formation by HPLC analysis; assay type: ADME; in short: as §1

Q: For `CCN(CC)C(=S)SCc1ccc(NC(=O)[C@H](CC(C)C)NC(=O)[C@H](CO)NC(=O)[C@H](Cc2ccc(O)cc2)NC(=O)[C@H](Cc2ccc(O)cc2)NC(=O)[C@H](CO)NC(=O)[C@H](CO)NC(=O)[C@@H](N)CCCNC(=N)N)cc1` (H-RSSYYSL-X1), which remaining at 48 h [1] is on record?
A: 30%

Q: What about the Drug metabolism [2] of the same molecule?
A: Metabolite_Detected

Q: And the Drug metabolism [3]?
A: 100%

Q: And the Drug metabolism [4]?
A: Metabolite_Notdetected

Q: And the Drug metabolism [5]?
A: Metabolite_Notdetected

Q: What about the Drug metabolism [6] of the same molecule?
A: Metabolite_Detected

Q: Which IC50 (Prostatic carcinoma cell) does the source give for `CCN(CC)C(=S)SCc1ccc(NC(=O)CC[C@H](N)C(=O)O)cc1` here?
A: 0.8 µM

Q: And the IC50 [7]?
A: 15 µM

Q: Which Drug metabolism [8] does the source give for `CCN(CC)C(=S)SCc1ccc(NC(=O)[C@H](CC(C)C)NC(=O)[C@H](CO)NC(=O)[C@H](Cc2ccc(O)cc2)NC(=O)[C@H](Cc2ccc(O)cc2)NC(=O)[C@H](CO)NC(=O)[C@H](CO)NC(=O)[C@H](CCCNC(=N)N)NC(=O)[C@H](N)CO)cc1` here?
A: Metabolite_Detected

Q: What about the Drug metabolism [9] of the same molecule?
A: Metabolite_Notdetected

Q: For `CCN(CC)C(=S)SCc1ccc(NC(=O)[C@H](CC(C)C)NC(=O)[C@H](CCC(N)=O)NC(=O)[C@H](CC(C)C)NC(=O)[C@H](CCCCN)NC(=O)[C@H](CO)NC(=O)[C@H](CO)NC(=O)[C@H](Cc2c[nH]cn2)NC(C)=O)cc1` (Ac-HSSKLQL-X1), which Drug metabolism [10] is on record?
A: > 50%

Q: And the Drug metabolism [11]?
A: 100%

Q: And the Drug metabolism [3]?
A: 100%

Q: What about the Drug metabolism [4] of the same molecule?
A: Metabolite_Notdetected

Q: What about the Drug metabolism [12] of the same molecule?
A: Metabolite_Detected

Q: And the Drug metabolism [6]?
A: Metabolite_Detected

— ChEMBL document CHEMBL4627365, “Dithiocarbamate prodrugs activated by prostate specific antigen to target prostate cancer” (Bioorg Med Chem Lett, 2020)
